Assay results from ChEMBL document CHEMBL1124784, “Synthesis and bioactivity of a new class of rigid glutamate analogues. Modulators of the N-methyl-D-aspartate receptor” (1990).
Where “and” joins values, the source holds several entries; their conditions need not be identical. Identical values can stand only once.

Tests used:
[1] = organism: Rattus norvegicus; test: Effect on fractional [3H]GABA release from rat forebrain neurons in culture; format: functional
Procedure, shortened: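 Embryonic rat forebrain neurons cultured 8–9 days, loaded with 1 μCi/mL [3H]GABA 60–90 min at 37 °C, washed eight times at 5 min intervals in Mg2+-free HEPES saline, then agonist added; CGS 19755 (100 μM) where used added 5 min before. Evoked efflux minus basal, as fraction of remaining cell tritium (SDS-solubilized); 4–6 wells.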

[2] = organism: Rattus norvegicus; test: Effect on fractional [3H]GABA release from rat forebrain neurons in culture in the presence of 100 uM CGS 19755
[3] = system: Cerebellar granule neurone; test: Influx of calcium in Cerebellar Granule Cells of rat after 10 min of incubation with compound and 10 uM glutamate; format: functional
Procedure, shortened: (§1)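 Cerebellar granule cells preincubated 15 min with 50 μM azetidine, then 10 min without (basal) or with 10 μM glutamate or 10 μM aspartate; 45Ca2+ influx measured. Percent stimulation relative to agonist alone (100%) after subtracting respective basal values; means ± SEM of four experiments.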

[4] = system: Cerebellar granule neurone; test: Influx of calcium in Cerebellar Granule Cells of rat after 10 min of incubation with compound; format: functional; procedure, shortened: as §1
[5] = system: Cerebellar granule neurone; test: Stimulation caused by Glutamate in Cerebellar Granule Cells over basal stimulation; format: functional, Rattus norvegicus; procedure, shortened: as §1
[6] = system: Cerebellar granule neurone; test: Influx of calcium in Cerebellar Granule Cells of rat after 10 min of incubation with compound and 10 uM aspartate; format: functional; procedure, shortened: as §1
[7] = system: Cerebellar granule neurone; test: Stimulation caused by aspartate in Cerebellar Granule Cells over basal stimulation; format: functional, Rattus norvegicus; procedure, shortened: as §1
[8] = system: Cerebellar granule neurone; test: Ability to induce calcium uptake in cerebellar granule cells was determined at 50 uM concentration in presence of 50 uM NMDA (control = 91+/-6.5); format: functional, Rattus norvegicus
Procedure, shortened: (§2)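 Rat cerebellar granule cells (8-day-old rats), cultured 8–9 days; HEPES saline pH 7.35 with 1.3 mM CaCl2, 45CaCl2 tracer 10 min, then azetidine 50 μM 15 min at 37 °C, then agonist 10 min. Kainate/quisqualate media held 1 mM MgCl2 and 10 μM CPP. Choline/EGTA wash stop; 45Ca uptake per mg protein.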

[9] = system: Cerebellar granule neurone; test: Stimulation caused by Aspartate in Cerebellar Granule Cells at 50 uM concentration in presence of 1 uM glutamate; format: functional, Rattus norvegicus; procedure, shortened: as §2
[10] = system: Cerebellar granule neurone; test: Ability to induce calcium uptake in cerebellar granule cells was determined at 50 uM concentration in presence of 100 uM kainate (control = 56+/-3.7); format: functional, Rattus norvegicus; procedure, shortened: as §2
[11] = system: Cerebellar granule neurone; test: Ability to induce calcium uptake in cerebellar granule cells was determined at 50 uM concentration in presence of 100 uM quisqualate (control=15+/-1.2); format: functional, Rattus norvegicus; procedure, shortened: as §2
[12] = system: Cerebellar granule neurone; test: Stimulation caused by Aspartate in Cerebellar Granule Cells at 50 uM concentration in presence of 100 uM kainate; format: functional, Rattus norvegicus; procedure, shortened: as §2
[13] = system: Cerebellar granule neurone; test: Ability to induce calcium uptake in cerebellar granule cells was determined at 50 uM concentration in presence of 1 uM glutamate (control= 39+/-3.8); format: functional, Rattus norvegicus; procedure, shortened: as §2
[14] = system: Cerebellar granule neurone; test: Stimulation caused by Aspartate in Cerebellar Granule Cells at 50 uM concentration in presence of 100 uM quisqualate; format: functional, Rattus norvegicus; procedure, shortened: as §2
[15] = system: Cerebellar granule neurone; test: Stimulation caused by Aspartate in Cerebellar Granule Cells at 50 uM concentration in presence of 10 uM CPP; format: functional, Rattus norvegicus; procedure, shortened: as §2
[16] = system: Cerebellar granule neurone; test: Ability to induce calcium uptake in cerebellar granule cells was determined at 50 uM concentration in presence of 10 uM CPP (control= 5.4+/-0.3); format: functional, Rattus norvegicus; procedure, shortened: as §2
[17] = system: Cerebellar granule neurone; test: Stimulation caused by Aspartate in Cerebellar Granule Cells at 50 uM concentration in presence of 10 uM aspartate
[18] = system: Cerebellar granule neurone; test: Stimulation caused by Aspartate in Cerebellar Granule Cells at 50 uM concentration in presence of 50 uM NMDA; format: functional, Rattus norvegicus; procedure, shortened: as §2
[19] = system: Cerebellar granule neurone; test: Ability to induce calcium uptake in cerebellar granule cells was determined at 50 uM concentration in presence of 10 uM aspartate (control = 43+/-2.9)
[20] = system: Cerebellar granule neurone; test: Stimulation caused by Aspartate in Cerebellar Granule Cells at 50 uM concentration; format: functional, Rattus norvegicus; procedure, shortened: as §2
[21] = system: Cerebellar granule neurone; test: Ability to induce calcium uptake in cerebellar granule cells was determined at 50 uM concentration (control= 16+/-1.5); format: functional, Rattus norvegicus; procedure, shortened: as §2

CN[C@H](CC(=O)O)C(=O)O [N-METHYL-D-ASPARTIC ACID (NMDA)]
Release [1]: 0.73% | Release [2]: 0.09%

CC(C)(C)OC(=O)[C@@H]1C[C@@H](C(=O)O)N1
Influx [3]: 51 nM/mg | Influx [4]: 16 nM/mg | Stimulation [5]: 97%

COC(=O)[C@H]1C[C@@H](C(=O)O)N1
Influx [4]: 18 nM/mg

COC(=O)[C@H]1C[C@@H](C(=O)OC(C)(C)C)N1
Influx [3]: 54 nM/mg | Influx [4]: 14 nM/mg | Influx [6]: 43 nM/mg | Stimulation [5]: 111% | Stimulation [7]: 107%

NC(=O)[C@@H]1C[C@H](C(=O)O)N1
Influx [4]: 20 nM/mg

CC(=O)N1[C@@H](C(=O)O)C[C@H]1C(=O)O
Influx [4]: 16 nM/mg

COC(=O)[C@@H]1C[C@H](C(=O)OC)N1
Influx [4]: 19 nM/mg

O=C(O)[C@@H]1CCN1
Influx [4]: 16 nM/mg | Influx [6]: 44.5 nM/mg | Stimulation [7]: 105%

CCCCCCN1[C@@H](C(=O)O)C[C@H]1C(=O)O
Influx [4]: 16 nM/mg

NC(=O)[C@@H]1C[C@H](C(N)=O)N1
Influx [4]: 15 nM/mg

O=C(O)[C@H]1C[C@@H](C(=O)O)N1Cc1ccccc1
Influx [4]: 15 nM/mg

O=C(O)[C@H]1C[C@@H](CO)N1
Influx [4]: 19 nM/mg | Influx [6]: 58 nM/mg

CC(C)(C)OC(=O)[C@H]1C[C@@H](C(=O)O)N1
Influx [3]: 67 nM/mg | Influx [4]: 15 nM/mg | Influx [6]: 52 nM/mg | Stimulation [5]: 144% | Stimulation [7]: 136%

C=C(C)[C@H]1CN[C@H](C(=O)O)[C@H]1CC(=O)O [KAINIC ACID]
Release [1]: 2.65% | Release [2]: 2.63%

O=C(O)[C@@H]1C[C@H](C(=O)O)N1
Influx [8]: 136 nM/mg | Stimulation [9]: 268% | Influx [10]: 52 nM/mg | Influx [11]: 15 nM/mg | Influx [3]: 92 nM/mg | Release [1]: 1.04% | Release [2]: -0.08% | Stimulation [12]: 93% | Influx [4]: 25 nM/mg and 21 nM/mg | Influx [13]: 85 nM/mg | Influx [6]: 68 nM/mg | Stimulation [5]: 186% | Stimulation [14]: 100% | Stimulation [15]: 91% | Influx [16]: 4.9 nM/mg | Stimulation [17]: 193% | Stimulation [18]: 151% | Influx [19]: 75 nM/mg | Stimulation [7]: 175% | Stimulation [20]: 144% | Influx [21]: 23 nM/mg

O=C(O)[C@@H]1C[C@@H](C(=O)O)N1
Influx [3]: 52 nM/mg | Influx [4]: 14 nM/mg | Stimulation [5]: 106%

COC(=O)[C@@H]1C[C@@H](C(=O)OC(C)(C)C)N1
Influx [3]: 52 nM/mg | Influx [4]: 15 nM/mg | Stimulation [5]: 105%
